Reference: ChEMBL document CHEMBL4184339, “NMR Biochemical Assay for Oxidosqualene Cyclase: Evaluation of Inhibitor Activities on Trypanosoma cruzi and Human Enzymes” (J Med Chem, 2018)

Tests used:
[1] = Inhibition of Trypanosoma cruzi strain CL Brener C-terminal His6-tagged OSC expressed in Pichia pastoris GS115 using 2,3-oxidosqualene as substrate after 20 mins by 1H NMR method
Summary of the method: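 T. cruzi OSC was expressed in Pichia pastoris GS115, first grown in BMGY ([…]glycerol) at 30 °C for 3 days and then induced in BMMY (1% methanol) at 25 °C for 2 days. Cells were homogenized in Tris-HCl pH 7.5 with 250 mM NaCl. Purification buffers contained 0.2% Triton X-100 or 0.2–1.2% β-octylglucoside. The substrate, 2,3-oxidosqualene, was in 10 mM sodium phosphate buffer with varied inhibitor. Reactions started with 19 nM enzyme (final) and ran at 37 °C for 20 min. Lanosterol was quantified by 1H NMR with factor analysis, and IC50 was taken from a fit of the first-factor score.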

[2] = target: T1, Lanosterol synthase (Homo sapiens, UniProt P48449); test: Inhibition of human C-terminal His6-tagged OSC expressed in Pichia pastoris GS115 using 2,3-oxidosqualene as substrate after 90 mins by 1H NMR method
T1 sequence (P48449 whole entry): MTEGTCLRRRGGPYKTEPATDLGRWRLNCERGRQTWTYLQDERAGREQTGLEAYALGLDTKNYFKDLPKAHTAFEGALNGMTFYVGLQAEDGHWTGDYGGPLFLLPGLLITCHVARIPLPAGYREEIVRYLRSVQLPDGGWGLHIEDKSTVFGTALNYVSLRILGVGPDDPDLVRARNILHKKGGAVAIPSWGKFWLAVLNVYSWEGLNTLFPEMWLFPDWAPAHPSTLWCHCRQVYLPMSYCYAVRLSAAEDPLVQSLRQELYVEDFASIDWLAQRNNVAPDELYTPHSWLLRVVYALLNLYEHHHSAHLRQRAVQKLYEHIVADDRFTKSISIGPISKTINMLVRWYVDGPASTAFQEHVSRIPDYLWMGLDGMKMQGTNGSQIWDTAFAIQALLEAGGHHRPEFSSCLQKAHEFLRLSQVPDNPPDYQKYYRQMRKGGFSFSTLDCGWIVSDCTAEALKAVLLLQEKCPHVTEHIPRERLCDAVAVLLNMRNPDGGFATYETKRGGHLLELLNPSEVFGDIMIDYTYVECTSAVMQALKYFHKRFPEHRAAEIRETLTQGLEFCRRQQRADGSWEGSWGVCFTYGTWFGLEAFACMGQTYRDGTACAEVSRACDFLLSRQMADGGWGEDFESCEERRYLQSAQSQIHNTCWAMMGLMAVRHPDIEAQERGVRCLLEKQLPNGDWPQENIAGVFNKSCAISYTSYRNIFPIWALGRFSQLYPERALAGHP
Summary of the method: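 Human OSC was expressed in Pichia pastoris GS115 using BMGY at 30 °C for 3 days, then BMMY methanol induction at 25 °C for 2 days. Purification included a Superdex 200 step, with buffers containing 0.2% Triton X-100 or 0.2–0.8% β-octylglucoside. Product was measured by NMR with factor analysis, and IC50 was fitted from the first-factor score.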

[3] = Selectivity ratio of IC50 for human C-terminal His6-tagged OSC to IC50 for Trypanosoma cruzi strain CL Brener C-terminal His6-tagged OSC
[4] = tested on: Trypanosoma cruzi; test: Parasiticidal activity against amastigote stage of Trypanosoma cruzi Tulahuen infected in mouse brain fibroblast assessed as time duration of effect at 9.6 microM preincubated for 5 days followed by another 10 days incubation with fresh compound; format: functional
[5] = tested on: Trypanosoma cruzi; test: Parasiticidal activity against amastigote stage of Trypanosoma cruzi Tulahuen infected in mouse brain fibroblast assessed as time duration of effect at 19.2 microM preincubated for 5 days followed by another 10 days incubation with fresh compound; format: functional
[6] = tested on: Trypanosoma cruzi; test: Antiparasitic activity against epimastigote stage of Trypanosoma cruzi Tulahuen assessed as inhibition of parasite proliferation after 48 hrs by Alamar Blue assay; format: functional, organism-based
Summary of the method: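 Epimastigotes (one million per assay) were cultured in LIT medium with 10% newborn calf serum and co-incubated with compound. Afterwards, alamarBlue was added and fluorescence was read as a measure of viability.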

[7] = tested on: Trypanosoma cruzi; test: Parasiticidal activity against amastigote stage of Trypanosoma cruzi Tulahuen infected in mouse brain fibroblast assessed as time duration of effect at 10.9 microM preincubated for 5 days followed by another 10 days incubation with fresh compound; format: functional
[8] = tested on: Trypanosoma cruzi; test: Parasiticidal activity against amastigote stage of Trypanosoma cruzi Tulahuen infected in mouse brain fibroblast assessed as time duration of effect at 21.8 microM preincubated for 5 days followed by another 10 days incubation with fresh compound; format: functional

Compound	IC50 [2] [nM]	Ratio IC50 [3]	IC50 [6] [nM]	IC50 [1] [nM]	Time [4] [days]	Time [5] [days]	Time [7] [days]	Time [8] [days]
C=CCN(C)CCCCCCOc1ccc(C(=O)c2ccc(Br)cc2)c(F)c1	–	–	–	13	–	–	–	–
O=C(Cn1ccnc1[N+](=O)[O-])NCc1ccccc1 [BENZNIDAZOLE]	–	–	–	–	35	53	–	–

More lines, main results first:

IC50 [2] [nM]	Ratio IC50 [3]	IC50 [6] [nM]	Compound	IC50 [1] [nM]	Time [4] [days]	Time [5] [days]	Time [7] [days]	Time [8] [days]
230	1.6	–	CN(C)Cc1ccc(N2CCC(N(C)S(=O)(=O)c3ccc(Cl)cc3)CC2)cc1	140	–	–	–	–
120	2.7	2150	CN(C)CCOc1ccc(OC2CCN(S(=O)(=O)c3ccc(F)cc3)CC2)cc1.Cl	44	–	–	21	29
16	0.38	110	C=CCN(C)Cc1ccc(N2CCC(N(C)S(=O)(=O)c3ccc(Cl)cc3)CC2)cc1.Cl.Cl	42	62	80	–	–
